The subject of assay [1] is THP-1 cells. The experiment in a line: Cholesterol efflux from THP-1 cells, with or without LXR agonist. The format is cell-based, human.
Assay [2] concerns THP-1 cells. The assay is classed as cell-based, human. As to conditions: (efflux from live cells minus fixed cells)/efflux from live cells x100%; 80 μg/ml; 4 h; compared with apoA-I.
The next assay has as its system VCAM-1. The assay is classed as cell-based, mouse. As to conditions: 0.75 mg/ml; TNF-α-activated SVEC4/VCAM-1 cells. The method in brief:
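SVEC4/VCAM-1 mouse endothelial cells were washed, then given test peptide, apoA-I or HDL at 0.75 mg/ml final for 18 h. TNF-α was added in serum-free medium (10 ng/ml final) for 5 h, and luciferase activity was measured. Activity was expressed per mg cellular protein, relative to vehicle-treated cells, as means ± SEM.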

Entries after “also recorded” stand apart in the source; their conditions may differ.

Consider “EKLKAKLEELKAKLEELL- P- EKLKAKLEELKAKLEELL [ELK-2A2K2E]”, for which, in the assay on THP-1 cells [1], the “Capacity to support (ABCA1-dependent) cholesterol efflux, in words” value (from here on “Capacity to support”) is “exceptional capacity to support cholesterol efflux, even exceeding that of apoA-I; also recorded: very active in ABCA1-dependent cholesterol efflux”. Besides, the “Specificity of cholesterol efflux, in words” value with THP-1 cells [2] is given as “exceptional specificity”. As for “EKLKALLEKLLAKLKELL P- EKLKALLEKLLAKLKELL [ELK-2A]”, the “Inhibition of VCAM-1 expression, in words” value with VCAM-1 is on record as “most active peptide”.

With “EKLKAKLEELKAKLEELL- P- EKAKAALEEAKAKAEELA”, the “Capacity to support” value in the assay with THP-1 cells [1] is listed as “very low overall capacity to support cholesterol efflux”.

With “EWLKELLEKLLEKLKELL- P- EWLKELLEKLLEKLKELL [ELK-1W]”, the “Capacity to support” value in the assay on THP-1 cells [1] is recorded as “modest capacity for the ABC-dependent efflux”. Besides, the “Specificity of cholesterol efflux, in words” value with THP-1 cells [2] is listed as “exceptional specificity”.
